# TRPC4 potent – allosterically enhances the mouse TRPC4 cation channel. Q9QUQ5. HEK293 TRPC4beta/mu-opioid, DAMGO EC20, Fluo-4 Ca2+ flux; stronger effect = higher value. B-score at 10 µM. actives 0.42% (n = 310,000);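 active means B-score of calcium response area above 5 SD of library B-scores, with initial fluorescence ratio within 5 SD of library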
# TRPC4 block – inhibitors of mouse TRPC4 channel; Q9QUQ5; HEK293 TRPC4beta/mu-opioid, DAMGO-evoked Fluo4 calcium flux; stronger effect = lower value; B-score at 10 µM; actives 0.39% (n = 300,000); AID 2247;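 active means B-score over 3 SD under the library average, no early fluorescence shift, positive overall ratio signal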
#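 Assay system: HEK293 cells with stable TRPC4beta plus mu-opioid receptor expression. Dosing: single dose. Measured by: Fluo4 Ca2+ flux fluorescence. Also added: DAMGO in two steps, submaximal then maximal. Read-out: B score from integrated Fluo4 fluorescence ratio.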
# TRPC4 act – TRPC4 (mouse) channel activation | Q9QUQ5 | B-score at 10 µM | HEK293 TRPC4beta/mu-opioid, Fluo4 calcium fluorescence; stronger effect = higher value | actives 0.49% (n = 310,000);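 active means B-score above 5 SD of library B-scores, and initial fluorescence ratio not above library mean plus 5 SD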;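 further: positive B-score marks a calcium rise read as TRPC4 activation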
#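 Test system: HEK293 cells stably co-expressing mouse TRPC4beta and mu-opioid receptor | Schedule: Fluo4 dye loading 45 min at room temperature, 110 s recording | Measured by: Kinetic Fluo4 calcium fluorescence, 5 s baseline at 1 Hz | Evaluation: B score of integrated ratio | Controls: Buffer (low) and maximal DAMGO (high)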
# TRPC6 activator – mouse TRPC6 channel activation | Q61143 | HEK293-TRPC6 membrane potential dye fluorescence; stronger effect = higher value | B-score at 10 µM | actives 0.13% (n = 310,000) | AID 2550;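 active means B-score of the integrated fluorescence ratio above library mean plus 3 SD, and starting fluorescence ratio within library mean plus 5 SD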;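 further: higher score means more depolarization so channel activation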
# Target sequence (Q61143 whole entry, looked up): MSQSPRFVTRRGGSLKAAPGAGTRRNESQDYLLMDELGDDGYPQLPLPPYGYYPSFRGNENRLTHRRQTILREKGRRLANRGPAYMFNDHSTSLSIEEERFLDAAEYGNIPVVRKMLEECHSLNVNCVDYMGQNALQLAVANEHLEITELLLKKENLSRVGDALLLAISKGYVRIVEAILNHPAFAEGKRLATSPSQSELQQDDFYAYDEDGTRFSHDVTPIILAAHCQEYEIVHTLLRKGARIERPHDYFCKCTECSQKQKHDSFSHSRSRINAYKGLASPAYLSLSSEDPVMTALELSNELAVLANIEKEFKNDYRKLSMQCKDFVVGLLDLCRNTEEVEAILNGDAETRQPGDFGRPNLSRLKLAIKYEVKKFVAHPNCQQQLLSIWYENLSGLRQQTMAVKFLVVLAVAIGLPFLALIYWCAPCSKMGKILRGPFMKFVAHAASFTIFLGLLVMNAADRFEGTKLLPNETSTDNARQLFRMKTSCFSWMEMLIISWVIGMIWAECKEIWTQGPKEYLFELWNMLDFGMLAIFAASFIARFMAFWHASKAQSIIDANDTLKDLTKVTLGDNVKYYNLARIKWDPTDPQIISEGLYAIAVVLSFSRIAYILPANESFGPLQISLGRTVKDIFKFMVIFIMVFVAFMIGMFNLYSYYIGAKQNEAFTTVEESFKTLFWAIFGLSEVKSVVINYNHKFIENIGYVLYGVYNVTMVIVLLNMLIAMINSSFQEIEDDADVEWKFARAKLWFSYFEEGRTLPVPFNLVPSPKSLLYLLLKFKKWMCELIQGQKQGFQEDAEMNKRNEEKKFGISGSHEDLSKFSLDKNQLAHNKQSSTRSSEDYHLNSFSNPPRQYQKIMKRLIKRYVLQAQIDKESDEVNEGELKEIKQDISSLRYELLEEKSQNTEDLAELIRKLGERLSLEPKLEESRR
# TRPC6 inh – blocks the mouse TRPC6 cation channel; HEK293-TRPC6, membrane potential dye, ACh-evoked depolarization; stronger effect = lower value; Q61143; actives 1.1% (n = 310,000); B-score at 10 µM;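 active means B-score under library mean minus 3 SD, initial fluorescence not abnormally high, positive integrated signal ratio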;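 further: B-score derived from integrated fluorescence ratio over the kinetic read; more negative B-score means stronger inhibition of depolarization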
# A number is an active result; . = inactive. The list is not random: actives were taken first. Their share in the collection is about 2.3%.
SMILES,TRPC4 potent,TRPC4 block,TRPC4 act,TRPC6 activator,TRPC6 inh
CC(=O)Cn1ncc(N2CCOCC2)cc1=O,.,-8,.,.,.
CC(=O)Nc1cccc(NC(=O)CSc2nc(=O)n(CCN3CCOCC3)c3c2CCC3)c1,.,.,.,.,.
c1ccc(CC2CCN(C3=Nc4cccc5cccc3c45)CC2)cc1,.,.,.,.,-6.1
O=C(c1ccco1)N1CCN(c2ccc([N+](=O)[O-])cc2Cl)CC1,.,.,.,.,.
CCOC(=O)CC1C(=O)NCCN1c1nc2ccc(C)cn2c(=O)c1/C=C1\SC(=S)N(C(C)CC)C1=O (centres undefined),.,.,62,61,.
CCOC(=O)C1(CCOc2ccccc2)CCN(Cc2cccn2-c2ncccn2)CC1,.,-9,.,.,.
CCCN(CCC)CCNC(=O)CCC(=O)Nc1ccc2nc(N3CCN(C)CC3)cc(C)c2c1,.,.,87,.,.
Cc1ccc(-n2c(SCc3cc(=O)n4ccsc4n3)nnc2-c2cccnc2)c(C)c1,.,-7,.,.,.
COc1cc(/C=C(/C(=O)c2cccs2)c2nc3ccccc3[nH]2)cc(OC)c1O,.,.,.,.,.
CC(=O)c1ccc(NC(=O)CCOc2cc(C)ccc2C)cc1,.,.,.,.,.
CSC1=NC2(CCCCC2)C2=C(CCCC2)N1,.,-6,.,.,.
O=C(O)c1cnc(-c2ccccc2)nc1Sc1ccc(Cl)cc1Cl,.,-6,.,.,.
CCOC(=O)C1=C(CNCc2ccccc2Cl)NC(=O)NC1c1cccc([N+](=O)[O-])c1 (centres undefined),.,.,.,.,.
COC(=O)C1=C(CCc2ccccc2)NC(=O)NC1c1ccc(Cl)cc1 (centres undefined),29,.,.,.,.
COCCCN1C(=O)c2[nH]nc(-c3ccccc3O)c2C1c1ccc(Cl)cc1 (centres undefined),13,.,.,.,.
Cc1ccc2nc(-c3ccccn3)c(NC3CCCC3)n2c1,.,-6,.,.,.
O/N=C/c1cn(-c2ccccc2)nc1-c1ccc2c(c1)OCCO2,24,.,.,.,.
O=C(C1=C[C@@H](c2ccc(C(F)(F)F)cc2)C[C@@H](OCCCCO)O1)N1CCOCC1,.,.,.,.,.
COc1ccccc1NC(=O)CC1S/C(=N/N=C2\CCCc3ccccc32)NC1=O (centres undefined),.,.,.,.,.
Cc1ccn2c(-c3csc(NCc4ccco4)n3)c(C)nc2c1,.,-6,.,.,.
CN(C)c1ccc(-c2sc(Nc3ccccc3)n[n+]2-c2ccc(F)cc2)cc1,.,.,222,.,.
CC(=O)Nc1ccc(N/C(N)=N/c2nc(C)cc(C)n2)cc1,.,.,.,.,.
O=C(Cc1nc2ccccc2[nH]1)c1ccc(Br)cc1,.,.,72,.,.
CC(NC(=O)c1ccco1)C(=O)N1CCc2ccccc2C1 (centres undefined),.,.,.,.,.
CCOCCCNS(=O)(=O)c1cc(Br)cc2c1N(C(=O)C1CC1)CC2,.,.,.,.,.
SMILES,TRPC4 potent,TRPC4 block,TRPC4 act,TRPC6 activator,TRPC6 inh
CCOc1ccc(C(=O)NCC(=O)Nc2ncccc2C)cc1OCC,.,.,.,.,.
CCC(C)(C)N(C(=O)CCC(=O)Nc1cc(C)on1)C(C(=O)NC(C)(C)C)c1ccc(OC)cc1 (centres undefined),.,.,.,.,.
Nc1ncc(Br)cc1S(=O)(=O)Nc1cc(C(F)(F)F)cc(C(F)(F)F)c1,.,.,46,.,.
CN(C)CCCN(C(=O)c1ccc(S(=O)(=O)N2CCc3ccccc3C2)cc1)c1nc2c(F)cccc2s1,.,.,.,.,.
c1ccc2[nH]c(CCCCc3nc4ccccc4[nH]3)nc2c1,.,-6,.,.,.
Cc1ccc2c(c1)N(C(=O)CCC(=O)NCC(C)c1ccccc1)CC(C)O2 (centres undefined),.,.,.,.,.
NS(=O)(=O)c1ccc(N2N=C(c3ccccc3)CC2c2ccccc2)cc1 (centres undefined),11,.,.,.,.
O=S(=O)(Nc1ccc(S(=O)(=O)Nc2ccccc2)cc1)c1ccccc1,11,.,.,.,.
CCn1ncc(C2=NOC(C(=O)Nc3cccc(O)c3)C2)c1C (centres undefined),.,.,.,.,.
Nc1nc(Cl)nc2c1ncn2[C@@H]1O[C@H](CO)[C@@H](O)[C@H]1O,.,.,50,.,.
Cc1cc(Nc2cccc(O)c2)c2ccccc2n1,.,-5,.,.,.
O=C(O)c1ccc(Cl)cc1Nc1nc2cc(Cl)ccc2o1,.,-6,.,.,.
Cc1ccccc1N1CCN(C2CCCN(C(=O)CCn3cnnn3)C2)CC1 (centres undefined),.,.,.,.,.
Cc1ccn2c(CNCCn3cccn3)c(C(=O)N3CCCCCC3)nc2c1,.,.,.,.,.
c1csc(-c2nc3ccccn3c2NC2CCCCC2)c1,.,.,.,.,.
COC(=O)c1cc([N+](=O)[O-])ccc1N1CCN(Cc2ccccc2)CC1,11,.,.,.,.
COc1ccc(C(=O)NC2CC3CCCC(C2)N3Cc2ccccc2)c(OC)c1 (centres undefined),.,.,.,.,.
CCn1c(Cc2cccs2)nnc1SCC(=O)NC(C)(C)C,.,.,.,.,.
C=CCOc1ccc(/C=C2\SC(=S)N(NS(=O)(=O)c3ccc(C)cc3)C2=O)cc1,12,.,.,.,.
Cc1ccc(C)c(OCCCCn2ccnc2)c1,.,.,133,.,.
O=C1CCc2cc(NS(=O)(=O)c3ccc(Br)cc3)cc3c2N1CC3,.,.,.,.,.
CC1=[N+](C)N(c2ccccc2)C(=O)C1N=Cc1c(Cl)cccc1Cl (centres undefined),.,.,.,.,.
COc1ccc(CNC(=O)[C@H](C)NC(=O)C2CCN(S(=O)(=O)c3ccccc3)CC2)cc1,.,.,.,.,.
CCN(CC)c1cc(C)c2cc(NC(=O)c3ccccc3F)ccc2n1,.,.,.,.,.
COc1ccc(OC)c(NC(=O)COc2ccc(S(=O)(=O)N3CCCC3)cc2)c1,.,.,.,.,.
Cc1cccc(C(=O)NC(=S)NNC(=O)c2ccccc2Cl)c1,.,.,294,.,.
Cc1cc(-c2sccc2C)nc(-n2cccc2)n1,.,-6,.,.,.
